Bioassay records deposited in PubChem by several laboratories.
An excerpt weighted towards active compounds, which were near 9.8% of everything screened.
Rad51 HR inh: Rad51 (human) homologous recombination inhibition; 200,000 compounds, 0.085% hits; hRad51 DNA strand exchange, fluorescence dequenching; inhibition, % at 10 µM;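 active = inhibition above 40% at the single screening dose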;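 note: 0% = DMSO control wells and 100% = blanks with heterologous ssDNA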
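material = hRad51 filaments on single-stranded DNA | reagent = Donor/quencher-labelled 47-bp dsDNA substrate | compound = 10 µM final, single point | schedule = strand-exchange reaction 15 min at room temperature | measured by = fluorescein emission 520 nm, excitation 485 nm | read-out basis = % inhibition versus plate control and blank means | benchmarks = plate controls and plate blanks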
PMI activator: phosphomannose isomerase (human) activation; P34949; AID 1214; purified human PMI, coupled resazurin fluorescence, 20 min; stronger effect = higher value; 1 = vehicle control, 0 substrate-free wells; 190,000 compounds, 0.005% hits; activation factor at 20 µM;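 active = activation factor of 2 or more at 20 µM, relative to plate controls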
Target sequence (P34949 whole entry, looked up): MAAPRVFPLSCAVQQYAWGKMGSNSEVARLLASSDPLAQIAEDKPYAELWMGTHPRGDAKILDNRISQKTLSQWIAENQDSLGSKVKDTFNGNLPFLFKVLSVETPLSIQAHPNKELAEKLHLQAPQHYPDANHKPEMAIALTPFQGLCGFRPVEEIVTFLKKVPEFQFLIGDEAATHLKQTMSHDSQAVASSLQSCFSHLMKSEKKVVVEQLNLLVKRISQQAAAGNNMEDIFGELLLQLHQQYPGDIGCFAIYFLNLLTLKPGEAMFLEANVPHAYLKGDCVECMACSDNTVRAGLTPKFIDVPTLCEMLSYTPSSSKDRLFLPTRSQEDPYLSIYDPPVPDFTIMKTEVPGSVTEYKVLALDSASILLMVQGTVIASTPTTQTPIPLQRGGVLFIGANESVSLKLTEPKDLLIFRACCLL
WT yeast gro inh: growth inhibition of WT yeast, mitochondrial fusion screen | mitochondrial fusion phenotypic screen, WT strain | inhibition, % at 10 µM | 190,000 compounds, 2.1% hits | AID 1362; in the data active = inhibition above about 58%; tested in S. cerevisiae
Calpain2 inh: inhibitors of pig calpain II; inhibition, % at 16 µM; 220,000 compounds, 0.37% hits; purified calpain II, fluorogenic peptide substrate, 30 min;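 active = inhibition above about 50%, limit read from the data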
Lmaj promast: reduces viability of Leishmania major promastigotes; resazurin fluorescence viability; 200,000 compounds, 9% hits; inhibition, % at 10 µM; in the data active = inhibition above about 50%;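 note: promastigotes grown with compound for 44 hours at 28 °C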
PMI act hi M6P: activators of human phosphomannose isomerase at near-saturating mannose 6-phosphate; activation factor at 20 µM; AID 1216; coupled PMI enzyme assay, resazurin fluorescence, 20 min; stronger effect = higher value; 1 = untreated enzyme, 0 = substrate-free blank; 190,000 compounds, 0.34% hits;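 active = activation factor of 2 or more at 20 µM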
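Test system: human phosphomannose isomerase with PGI, G6PDH, diaphorase coupling enzymes / Doses: 20 µM compound, 1% DMSO / Times: enzyme reaction with compound 20 min at room temperature / Measured by: Diaphorase-driven resazurin-to-resorufin fluorescence, excitation 544, emission 590 nm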
Starred values were filed as active, the others as inactive; i = inactive; . = no result shown.

SMILES	Rad51 HR inh	PMI activator	WT yeast gro inh	Calpain2 inh	Lmaj promast	PMI act hi M6P
COc1ccc(OC)c(/C=C/C(=O)c2ccc(Cl)cc2)c1	0.2	0.9	-14.6	-5.1	100.2*	0.9
Cc1ccc(NC(=O)C2CCCN2S(=O)(=O)c2ccc3c(c2)n(C)c(=O)c(=O)n3C)c(C)c1 (stereo not drawn)	-0.9	.	.	-0.2	.	.
COc1ccc(NC(=S)NCCSc2ccc(Cl)cc2)c(OC)c1	7.6	0.8	73.1*	-3.3	99.9*	0.8
O=C1/C(=C/c2cccc3ccccc23)CCCc2ccccc21	.	0.9	62.8*	10.4	7.9	0.9
c1ccc(-c2noc(-c3ccc4c(c3)OCO4)n2)nc1	-6.9	0.8	64.4*	-28.3	-6.3	0.8
Cc1ccc(S(=O)(=O)NC2=C(N3CCN(Cc4ccccc4)CC3)C(=O)c3ccccc3C2=O)cc1	.	1.2	15.9	-50.8	96.9*	1.4
CCCn1nnc(NC(=S)NC(=O)c2ccc(-c3ccc(Br)cc3)o2)n1	19.1	.	.	11.4	.	.
Cc1ccc(-c2nc3ccc(Cl)cc3n2OC(C)C(=O)O)cc1 (stereo not drawn)	19.3	1	-6.3	6.9	3.0	1
COc1cc(/C=C/C(=O)OCC(=O)Nc2ccc(S(=O)(=O)N3CCCC3)cc2)ccc1O	2.5	0.9	-16.0	-52.6	-2.3	0.7
Cc1cc(OCCCCCNCCO)ccc1Cl	-5.6	1	1.4	16.4	100.0*	1
CCOC(=O)C1=C(CNCc2ccc(C)cc2)NC(=O)NC1c1cc(C)ccc1C (stereo not drawn)	-5.1	0.8	24.9	40.1	100.3*	0.9
O=C(Cc1ccccc1)NC(NCCc1ccccc1)C(Cl)(Cl)Cl (stereo not drawn)	1.7	1	-7.3	-15.8	97.9*	1
CCNc1nc(NCC)nc(SCCOC(=O)Nc2ccccc2)n1	14.5	1	13.6	18.6	76.7*	1
Cc1nn(-c2ccccc2)c(Cl)c1C(=O)NCCN(C)C	-1.5	1.1	5.7	20.1	1.8	1.1
COc1cc(/C=C2\CC/C(=C\c3cc(OC)c(O)c(OC)c3)C2=O)cc(OC)c1O	-42.0	0.4	-8.8	-54.6	57.8*	0.3
Fc1cccc(Cc2noc(CN3CCCN(C4Cc5ccccc5C4)CC3)n2)c1	-5.7	.	6.2	-48.0	87.9*	.
O=C(Cn1c(=O)oc2cc(S(=O)(=O)N3CCCC3)ccc21)N1CCN(c2ccccc2)CC1	3.3	1.1	-9.1	0.9	100.0*	1.1
Cc1nonc1OCCNCCNc1ccc([N+](=O)[O-])cc1Cl	.	1	15.9	26.4	87.1*	1
O=C1NC(c2ccccc2)=C(c2nc3ccccc3s2)C(c2ccc(F)cc2)N1 (stereo not drawn)	4.1	0.9	38.7	-16.6	51.0*	1
COc1cc(-c2nnc(SCC(=O)N(C)C3CCS(=O)(=O)C3)o2)cc(OC)c1OC (stereo not drawn)	-2.5	0.9	1.6	0.2	-6.0	0.9
Cc1ccc2[nH]c(=O)c(CN(Cc3cccs3)Cc3nnnn3Cc3ccccc3)cc2c1	6.0	0.9	13.9	-34.1	11.4	0.9
CC1(C)CC(=O)c2c(O)cc(OCc3ccc([N+](=O)[O-])cc3)cc2O1	.	1	82.8*	-24.8	-6.3	0.9
CCOC(=O)C1CCN(C(c2cc3c(C)ccc(C)c3[nH]c2=O)c2nnnn2C2CCCCC2)CC1 (stereo not drawn)	0.9	0.9	36.4	-67.0	98.9*	1
CC(C)CC(NC(=O)CNC(=O)C1O[C@@H]2OC(C)(C)O[C@@H]2[C@H]2OC(C)(C)O[C@@H]12)C(=O)O (stereo partly drawn)	5.4	1.2	5.7	16.1	0.9	1
Cc1cc(OCCCCCn2ccnc2)cc(C)c1Cl	-3.9	1.2	46.8	33.1	98.6*	1.2
SMILES	Rad51 HR inh	PMI activator	WT yeast gro inh	Calpain2 inh	Lmaj promast	PMI act hi M6P
O=C(Nc1ccc(-n2cccc2)cc1)C1CC1	-21.4	1	-9.4	-14.2	1.8	1
Cc1ccc2[nH]c3c(c2c1)CCCC3=O	3.6	0.9	3.7	i	-1.4	1
O=C(Nc1nnc(-c2ccccc2SCc2ccccc2F)s1)Nc1ccccc1F	-3.2	1.1	38.0	50.8*	-3.1	1
Cc1[nH]c(=O)[nH]c(=O)c1N1CCOCC1	1.6	.	.	-13.2	.	.
COc1cccc(N2CC(=O)N(NC(=O)CSc3nc(C)cc(C)c3C#N)CC2=O)c1	.	1	3.1	-22.2	-0.9	1.1
CCC(C(=O)OCC(=O)Nc1ccc(SC(F)F)cc1)c1ccccc1 (stereo not drawn)	-9.1	0.8	73.0*	50.9*	-1.4	0.8
COc1cc(C2C(C#N)=C(N)N(Nc3ccccc3)C3=C2C(=O)CC(C)(C)C3)ccc1OCc1cccc(F)c1 (stereo not drawn)	-13.9	0.9	-11.2	-107.3	56.4*	0.7
CCCOc1cccc(-c2nn(-c3ccccc3)cc2/C=C(\C#N)C(=O)NCCCn2ccnc2)c1	-36.8	0.8	8.2	-25.3	89.3*	0.8
CCN(Cc1ccccc1)c1ccc(/C=N/NC(=O)c2cccc(S(=O)(=O)N3CCOCC3)c2)cc1	-8.9	0.9	5.9	-96.4	91.1*	1
Cc1onc(-c2ccc(Cl)cc2)c1-c1ccnc(SCC(=O)Nc2ccc(C(C)C)cc2)n1	-15.9	.	.	24.8	.	.
O=C(CNC(=S)N(Cc1ccccc1)Cc1ccccc1F)NCCc1ccccc1	-5.7	0.9	64.0*	36.6	26.6	1
O=C(C1CCC(CNc2c(N3CCCCC3)c(=O)c2=O)CC1)N1CCCC1 (stereo not drawn)	14.3	.	.	-1.0	.	.
O/C(=C\c1ccc2ccccc2n1)c1ccc(O)cc1O	-174.9	1.1	3.3	3.1	-4.8	1.1
Cn1c(CC(=O)NC(C)(C)CO)c(Sc2ccccc2)c2ccccc21	6.4	0.9	-2.6	1.4	4.5	0.9
Cc1cc([N+](=O)[O-])ccc1-c1ccc(C2Nc3ccccc3C(=O)N2O)o1 (stereo not drawn)	-7.7	1	40.3	-7.9	99.5*	0.9
Cc1cccc(C)c1NC(=O)CSc1nnc(-c2ccco2)c(-c2ccco2)n1	-8.0	0.8	5.4	-22.0	83.1*	0.5
CCSc1nc(CC)c2c(c1C#N)CCCC2	.	0.9	20.8	8.2	0.5	0.9
O=C(COc1cccc2cccnc12)Nc1ccccc1N1CCOCC1	0.4	1	7.3	-9.0	3.6	1
Cc1nn(-c2ccccc2)c(Cl)c1C(=O)OC(C)C(=O)NC(=O)NC1CCCCC1 (stereo not drawn)	5.6	0.9	69.4*	-49.4	1.9	0.9
COc1ccc(/C=C/c2nc(N)nc(-c3ccccc3O)n2)cc1OC	9.3	0.8	27.7	-67.6	92.5*	0.9
O=C(/C=C/c1ccc([N+](=O)[O-])cc1)NCc1cccnc1	.	1	8.2	24.0	2.7	1.1
CC1CCN(CCOc2ccccc2-c2ccccc2)CC1	.	1.1	10.5	-0.2	20.5	1.2
FC(F)(F)c1cccc(N2Cc3ccccc3C2)c1	5.0	1.1	18.9	-67.2	-5.5	1.4
O=C(c1ccccc1)c1cc([N+](=O)[O-])ccc1N1CCCC1	4.1	1	0.3	22.0	11.6	0.9
CCOC(=O)c1ccc(-c2ccc(C3Nc4ccccc4C(=O)N3O)o2)cc1 (stereo not drawn)	13.8	1.1	-1.8	12.3	98.5*	1.2
Cc1ccccc1OCC(=O)N/N=C1\SCC(=O)N1Cc1ccccc1	.	1	-4.0	8.1	24.5	1.1
